# The source made the active and inactive calls. No cut-off for these calls is given here.
# Legend:
# RAW264.7 = assay: Antiproliferative activity against mouse RAW264.7 cells at 10 uM after 48 hrs relative to control; type: functional
# Outline: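 RAW264.7 cells grown in RPMI with 10% FBS and passaged by scraping. Seeded in 96-well plates, treated at 10 µM 24 h after seeding, four replicates. CellTiter-Glo ATP luminescence read 48 h after treatment; results given as percent of vehicle-treated control with SD.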
# [1] = Antiproliferative activity against human WI38 cells at 10 uM after 48 hrs relative to control; type: cell-based; settings: wi-38, 48 h
# Outline: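 WI-38 embryonic lung fibroblasts grown in DMEM with 10% FBS and passaged with trypsin. Plated in 96-well format and exposed to a single 10 µM concentration, with DMSO vehicle. CellTiter-Glo luminescence read 48 h after treatment, four replicates. Values given as percent of control ± SD.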
# HeLa = assay: Antiproliferative activity against human HeLa cells at 10 uM after 48 hrs relative to control; type: functional, cell-based
# Outline: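 HeLa cells grown in DMEM with 10% FBS, seeded in 96-well plates and treated 24 h after seeding. CellTiter-Glo assay run 48 h post-treatment, four replicates per concentration. Results given as mean ± SEM relative to DMSO vehicle.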
# RBL-2H3 [2] = assay: Antiproliferative activity against rat RBL2H3 cells at 1 uM treated 1 hr before LPS-challenge assessed after 24 hrs relative to control; type: functional
# Outline: (§1)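 RBL-2H3 mast cells, 500 cells/well in 96-well plates, grown 24 h, medium changed and cells held 4 h. Agent added 1 h before LPS (10 ng/ml), then 24 h further incubation. Cell number by CellTiter-Glo luminescence, n = 3; values given as raw response and as percent of DMSO control.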
# RBL-2H3 [3] = assay: Antiproliferative activity against rat RBL2H3 cells at 10 uM treated 1 hr before LPS-challenge assessed after 24 hrs relative to control; type: functional; outline: as §1
# RBL-2H3 [4] = assay: Antiproliferative activity against rat RBL2H3 cells at 0.1 uM treated 1 hr before LPS-challenge assessed after 24 hrs relative to control; type: functional; outline: as §1
# HTB126 [5] = assay: Antiproliferative activity against human HTB126 cells assessed as […] at 10 uM after 72 hrs by luciferase assay; type: functional, cell-based
# Outline: (§2)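 HTB-126 human breast tumour cells, 2000 cells/well in 24-well plates, grown 24 h, then given vehicle or agent at 10 µM final (diluted from a DMSO stock), N = 6. Parallel plates assayed at successive times after treatment by CellTiter-Glo luciferase ATP luminescence, read 15 min after adding an equal volume of reagent; raw units reported.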
# HTB126 [6] = assay: Antiproliferative activity against human HTB126 cells assessed as […] at 10 uM after 24 hrs by luciferase assay; type: functional, cell-based; outline: as §2
# HTB126 [7] = assay: Antiproliferative activity against human HTB126 cells assessed as fluorescence units at 10 uM after 48 hrs by luciferase assay in presence of rimonabant; type: functional, cell-based
# Outline: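 HTB-126 tumor breast cells in 96-well plates. Rimonabant (10 µM) added 30 min before the test agent (10 µM). CellTiter-Glo luminescence read 48 h later, four replicates. Values reported as raw fluorescence units rather than percent, because there are two control treatments.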
# HTB126 [8] = assay: Antiproliferative activity against human HTB126 cells at 0.1 to 1.0 uM after 48 hrs by luciferase assay relative to control; type: functional, cell-based
# Outline: (§3)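 Matched breast lines from the same donor: HTB-125 (normal) and HTB-126 (tumor), seeded in 96-well plates and treated 24 h after seeding, DMSO vehicle. CellTiter-Glo ATP luminescence read 48 h after treatment. Four replicates per point over a dose series; values expressed as percent of vehicle-treated wells.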
# HTB126 [9] = assay: (§4) Antiproliferative activity against human HTB126 cells at 10 uM after 48 hrs by luciferase assay relative to control; type: functional
# Outline: (§5)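 HTB-126 cells, with matched normal HTB-125 from the same donor, in DMEM with 10% FBS. Cells seeded in 96-well plates and treated 24 h after seeding across a dose range, four replicates per point. CellTiter-Glo ATP luminescence read 48 h after treatment; values given as percent of vehicle (DMSO) wells.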
# HTB126 [10] = assay: Antiproliferative activity against human HTB126 cells assessed as […] at 10 uM after 48 hrs by luciferase assay; type: functional, cell-based; outline: as §2
# [11] = Antiproliferative activity against human HTB125 cells at 0.1 to 1.0 uM after 48 hrs by luciferase assay relative to control; type: cell-based; settings: htb125, 48 h; outline: as §3
# HTB126 [12] = assay: Antiproliferative activity against human HTB126 cells assessed as […] at 10 uM after 96 hrs by luciferase assay; type: functional, cell-based; outline: as §2
# [13] = Antiproliferative activity against human HTB125 cells at 10 uM after 48 hrs by luciferase assay relative to control; type: cell-based; settings: htb125, 48 h; outline: as §3
# [14] = as §4; type: functional; settings: HTB126, 48 h; outline: as §5
smiles,measurement,setting,value
CCCCC/C=C\C/C=C\C/C=C\CCCCCCC(=O)NCCO,Activity,RAW264.7,70%
same,Activity,[1],54%
CCCCC/C=C\C/C=C\C/C=C\CCCCCCC(=O)NCCc1ccc(O)c(O)c1,Activity,HeLa,Active
same,Activity,RAW264.7,5.72%
same,Activity,[1],25.5%
CCCCC/C=C\C/C=C\C/C=C\C/C=C\CCCC(=O)N[C@@H](C)C(=O)O,Activity,RBL-2H3 [2],160%
same,Activity,RBL-2H3 [3],50%
same,Activity,RBL-2H3 [4],120%
CCCCC/C=C\C/C=C\C/C=C\C/C=C\CCCCCC(=O)NCCO,Activity,RAW264.7,65%
same,Activity,[1],24%
CCCCCCCCCCCCCCCC(=O)N[C@@H](C)C(=O)O,Activity,RBL-2H3 [2],90%
same,Activity,RBL-2H3 [3],10%
same,Activity,RBL-2H3 [4],110%
CCCCC/C=C\C/C=C\C/C=C\CCCCC(=O)NCCO,Activity,RAW264.7,87%
same,Activity,[1],54%
CCCCC/C=C\C/C=C\C/C=C\CCCCC(=O)NCCc1ccc(O)c(O)c1,Activity,HeLa,Active
same,Activity,RAW264.7,6.1%
same,Activity,[1],38.3%
CCCCC/C=C\C/C=C\C/C=C\CCCCC(N)=O,Activity,RAW264.7,94%
same,Activity,[1],33%
CCCCC/C=C\C/C=C\C/C=C\CCCCCCC(N)=O,Activity,RAW264.7,82%
same,Activity,[1],58%
CCCCC/C=C\C/C=C\C/C=C\C/C=C\CCCCCC(=O)NCCc1ccc(O)c(O)c1,Activity,HeLa,Active
same,Activity,RAW264.7,4.32%
same,Activity,[1],25.7%
CCCCCCCCCCCCCCCC(=O)N[C@@H](Cc1ccc(O)cc1)C(=O)O,Activity,HTB126 [5],Active
same,Activity,HTB126 [6],Active
same,Activity,HTB126 [7],inactive
same,Activity,HTB126 [8],inactive
same,Activity,HTB126 [9],Active
same,Activity,HTB126 [10],Active
same,Activity,[11],Non-toxic
CCCCC/C=C\C/C=C\C/C=C\C/C=C\CCCCCC(N)=O,Activity,RAW264.7,91%
same,Activity,[1],61%
CCCCCCC(C)(C)c1cc(O)c2c(c1)OC(C)(C)[C@@H]1CC=C(C(=O)O)C[C@@H]21,Activity,HeLa,Active
same,Activity,HTB126 [5],Active
same,Activity,HTB126 [12],Active
same,Activity,HTB126 [6],Active
same,Activity,HTB126 [10],Active
CCCCC/C=C\C/C=C\C/C=C\C/C=C\CCCC(=O)NCCO [ANANDAMIDE],Activity,RAW264.7,110%
same,Activity,[1],74%
CCCCC/C=C\C/C=C\C/C=C\C/C=C\CCCC(N)=O [ARACHIDONAMIDE],Activity,RAW264.7,91%
same,Activity,[1],58%
CCCCC/C=C\C/C=C\C/C=C\C/C=C\CCCC(=O)NCCc1ccc(O)c(O)c1 [ARACHIDONOYL DOPAMINE],Activity,RBL-2H3 [2],70%
same,Activity,RBL-2H3 [3],14%
same,Activity,RAW264.7,2.33%
same,Activity,RBL-2H3 [4],110%
same,Activity,[1],22.1%
CCCCC/C=C\C/C=C\C/C=C\C/C=C\CCCC(=O)NCCCC(=O)O [ARACHIDONOYL GABA],Activity,RBL-2H3 [2],120%
same,Activity,RBL-2H3 [3],15%
same,Activity,RBL-2H3 [4],100%
CCCCC/C=C\C/C=C\C/C=C\C/C=C\CCCC(=O)NCC(=O)O [ARACHIDONOYL GLYCINE],Activity,RBL-2H3 [2],130%
same,Activity,RBL-2H3 [3],21%
same,Activity,RBL-2H3 [4],130%
COc1ccc2c(c1)c(CC(=O)O)c(C)n2C(=O)c1ccc(Cl)cc1 [INDOMETHACIN],Activity,RAW264.7,177%
same,Activity,[1],144%
CC/C=C\C/C=C\C/C=C\CCCCCCCC(N)=O [LINOLENAMIDE],Activity,RAW264.7,126%
same,Activity,[1],85%
CCCCC/C=C\C/C=C\CCCCCCCC(=O)NCCO [LINOLEOYLETHANOLAMIDE],Activity,RAW264.7,100%
same,Activity,[1],63%
CCCCCCCC/C=C\CCCCCCCC(N)=O [OLEAMIDE],Activity,RAW264.7,134%
same,Activity,[1],94%
CCCCCCCC/C=C\CCCCCCCC(=O)NCCc1ccc(O)c(O)c1 [OLEOYL DOPAMINE],Activity,HeLa,Active
same,Activity,RAW264.7,7.02%
same,Activity,[1],24%
CCCCCCCC/C=C\CCCCCCCC(=O)NCCO [OLEOYLETHANOLAMIDE],Activity,RAW264.7,117%
same,Activity,[1],140%
CCCCCCCCCCCCCCCC(=O)NCCO [PALMIDROL],Activity,RAW264.7,66%
same,Activity,[1],130%
CCCCCCCCCCCCCCCC(N)=O [PALMITAMIDE],Activity,RAW264.7,100%
same,Activity,[1],118%
CCCCCCCCCCCCCCCC(=O)NCCc1ccc(O)c(O)c1 [PALMITOYL DOPAMINE],Activity,RBL-2H3 [2],50%
same,Activity,[13],Not Active
same,Activity,RBL-2H3 [3],15%
same,Activity,RAW264.7,11.1%
same,inhibition at 10 µM,[14],80%
same,Activity,RBL-2H3 [4],130%
same,Activity,[1],41.6%
CCCCCCCCCCCCCCCC(=O)NCCCC(=O)O [PALMITOYL GABA],Activity,RBL-2H3 [2],100%
same,Activity,RBL-2H3 [3],100%
same,Activity,RBL-2H3 [4],120%
CCCCCCCCCCCCCCCC(=O)NCC(=O)O [PALMITOYL GLYCINE],Activity,HeLa,Active
same,Activity,RBL-2H3 [2],110%
same,Activity,RBL-2H3 [3],110%
same,Activity,RBL-2H3 [4],130%
